We go through two compounds from ChEMBL document CHEMBL3244416, “Structural requirements for progestational activity. Synthesis and properties of rac-8alpha,9beta,10alpha,14beta-progesterone” (1979).

The subject of experiment [1] is Oryctolagus cuniculus. The experiment in a line: Progestational activity in rabbit assessed as mean uterine weight at 0.4 mg, sc by Clauberg assay. The format is functional. A digest of the protocol: (§1)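 Modified Clauberg assay in rabbits, 2 animals per dose group, with the total dose given by subcutaneous injection. Uterine progestational proliferation was scored histologically by McPhail's method and reported as the range and mean proliferation index. Uterine weight was reported as the group mean.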

For experiment [2], the system named is Oryctolagus cuniculus. The experiment in a line: Progestational activity in rabbit assessed as mean uterine weight at 4 mg, sc by Clauberg assay. The format is functional. A digest of the protocol: as §1
In experiment [3] the test system is Oryctolagus cuniculus. Description: Progestational activity in rabbit assessed as range of proliferation index at 0.4 mg, sc by Clauberg assay relative to control. The experiment is classed as functional. A digest of the protocol:
as §1

In experiment [4] the test system is Oryctolagus cuniculus. The experiment in a line: Progestational activity in rabbit assessed as range of proliferation index at 4 mg, sc by Clauberg assay relative to control. The format is functional. An outline of the steps: as §1
Experiment [5] relates to Oryctolagus cuniculus. Description: Progestational activity in rabbit assessed as mean proliferation index at 0.4 mg, sc by Clauberg assay relative to control. The format is functional. A digest of the protocol:
as §1

In experiment [6] the test system is Oryctolagus cuniculus. Description: Progestational activity in rabbit assessed as mean proliferation index at 4 mg, sc by Clauberg assay relative to control. The format is functional. A digest of the protocol: as §1
Experiment [7] concerns the target T1, Progesterone receptor (Oryctolagus cuniculus) (UniProt P06186).
T1 sequence (whole entry): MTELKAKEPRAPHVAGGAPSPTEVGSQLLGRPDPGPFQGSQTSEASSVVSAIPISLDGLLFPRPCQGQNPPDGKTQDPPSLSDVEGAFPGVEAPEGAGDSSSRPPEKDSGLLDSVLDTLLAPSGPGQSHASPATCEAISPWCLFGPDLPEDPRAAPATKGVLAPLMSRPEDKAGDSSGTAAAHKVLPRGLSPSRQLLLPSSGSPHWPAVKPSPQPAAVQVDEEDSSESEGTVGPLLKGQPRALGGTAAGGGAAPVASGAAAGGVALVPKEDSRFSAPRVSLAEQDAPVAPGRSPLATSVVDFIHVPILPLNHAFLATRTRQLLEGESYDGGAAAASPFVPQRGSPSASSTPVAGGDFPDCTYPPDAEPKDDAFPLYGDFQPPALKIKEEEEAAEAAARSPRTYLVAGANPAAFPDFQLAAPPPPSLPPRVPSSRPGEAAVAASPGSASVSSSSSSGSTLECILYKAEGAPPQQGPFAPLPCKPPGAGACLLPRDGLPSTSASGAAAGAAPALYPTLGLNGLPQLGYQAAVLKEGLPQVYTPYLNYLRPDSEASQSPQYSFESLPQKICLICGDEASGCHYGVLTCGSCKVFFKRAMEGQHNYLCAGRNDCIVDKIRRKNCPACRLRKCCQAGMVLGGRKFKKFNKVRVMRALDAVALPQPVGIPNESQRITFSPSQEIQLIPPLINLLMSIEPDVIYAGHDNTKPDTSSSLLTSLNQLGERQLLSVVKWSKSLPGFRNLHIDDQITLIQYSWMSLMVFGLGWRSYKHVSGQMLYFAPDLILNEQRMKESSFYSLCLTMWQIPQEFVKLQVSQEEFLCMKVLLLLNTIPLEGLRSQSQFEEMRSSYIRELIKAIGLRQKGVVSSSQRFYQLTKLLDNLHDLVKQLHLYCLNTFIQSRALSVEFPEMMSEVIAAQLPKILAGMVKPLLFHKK
Description: Displacement of [3H]-progesterone from progesterone receptor in rabbit uterine cytosol relative to progesterone. Conditions: Uterus. A general note: Loss of bound radioactivity is the signal in a displacement assay; it reports binding, not function.

Experiment [8] deals with Oryctolagus cuniculus. Description: Progestational activity in rabbit assessed as mean uterine weight at 0.2 mg, sc by Clauberg assay. The experiment is classed as functional. An outline of the steps:
as §1

Experiment [9] relates to Oryctolagus cuniculus. The experiment in a line: Progestational activity in rabbit assessed as mean uterine weight at 0.5 mg, sc by Clauberg assay. The experiment is classed as functional. An outline of the steps:
as §1

The test system of experiment [10] is Oryctolagus cuniculus. The experiment in a line: Progestational activity in rabbit assessed as range of proliferation index at 0.2 mg, sc by Clauberg assay relative to control. The format is functional. A digest of the protocol:
as §1

Experiment [11] concerns Oryctolagus cuniculus. The experiment in a line: Progestational activity in rabbit assessed as range of proliferation index at 0.5 mg, sc by Clauberg assay relative to control. The format is functional. An outline of the steps: as §1
Experiment [12] has as its system Oryctolagus cuniculus. Description: Progestational activity in rabbit assessed as mean proliferation index at 0.2 mg, sc by Clauberg assay relative to control. The format is functional. An outline of the steps: as §1
Experiment [13] deals with Oryctolagus cuniculus. Description: Progestational activity in rabbit assessed as mean proliferation index at 0.5 mg, sc by Clauberg assay relative to control. The experiment is classed as functional. A digest of the protocol:
as §1

`CC(=O)[C@H]1CC[C@@H]2[C@H]3CCC4=CC(=O)CC[C@@]4(C)[C@@H]3CC[C@]12C` (racemic): the Activity came to 0.79 g in the experiment on Oryctolagus cuniculus [1] and 1.24 g with Oryctolagus cuniculus [2]. The Ratio is 0 in the experiment with Oryctolagus cuniculus [3], 1 with Oryctolagus cuniculus [4], 0 in the experiment with Oryctolagus cuniculus [5] and 2 with Oryctolagus cuniculus [6]. The RBA in experiment [7] worked out at 2%.
In the case of `CC(=O)[C@H]1CC[C@H]2[C@@H]3CCC4=CC(=O)CC[C@]4(C)[C@H]3CC[C@]12C` [PROGESTERONE], the Activity with Oryctolagus cuniculus [8] is 1.49 g; in the experiment with Oryctolagus cuniculus [9] it was 2.34 g. Moreover, the Ratio in the experiment on Oryctolagus cuniculus [10] was 0.5; with Oryctolagus cuniculus [11], 3.5; in the experiment on Oryctolagus cuniculus [12], 0.75; in the experiment with Oryctolagus cuniculus [13] it was 3.5.
